In the library only some 1.5% were active in any assay of this set; here they are far more common.
GSIS activator: primary screen for activators of insulin secretion dependent on glucose, INS-1E cells, GLuc reporter luminescence; INS-1E GLuc reporter insulin secretion, 2-3 h; activation, % at 16.6 µM; 370,000 compounds, 0.61% hits;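 active means lowest replicate activation of at least 40%, so every replicate reaches that level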;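 further: 0% = median of neutral control wells and 100% = median of IBMX positive control wells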
ERp5 block: blocks human ERp5 reductase activity on insulin; Q15084; ERp5 insulin aggregation, absorbance 650 nm, 90 min; inhibition, % at 9.99 µM; 350,000 compounds, 0.05% hits; AID 651711;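 active means mean replicate inhibition above about 25%, with every replicate also reaching it, limit read from the data, passing the limit was not always enough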
PDI inh: PDI (human) enzyme inhibition. inhibition, % at 10 µM. 350,000 compounds, 0.052% hits. PDI insulin aggregation turbidity, A650, 90 min;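 active means mean inhibition across replicates of 30% or more, whatever share of single replicates reach that level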
SIRT5 inh: blocks human SIRT5 desuccinylation of peptide; Q9NXA8; Purified SirT5, succinyl-peptide AMC, trypsin-coupled fluorescence; inhibition, % at 15 µM; 330,000 compounds, 1.1% hits; in the data active means inhibition above about 15%
Target sequence (Q9NXA8 whole entry, looked up): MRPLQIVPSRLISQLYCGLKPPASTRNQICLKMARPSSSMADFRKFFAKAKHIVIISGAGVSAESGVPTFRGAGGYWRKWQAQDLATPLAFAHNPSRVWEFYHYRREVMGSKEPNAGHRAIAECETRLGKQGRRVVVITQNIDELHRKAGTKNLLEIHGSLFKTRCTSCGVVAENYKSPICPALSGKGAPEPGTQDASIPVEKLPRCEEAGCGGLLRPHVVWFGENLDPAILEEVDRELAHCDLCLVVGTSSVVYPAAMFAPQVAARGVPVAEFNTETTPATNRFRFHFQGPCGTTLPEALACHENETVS
S100A4 inh HTS: S100A4-myosin IIA interaction inhibition; P26447; S100A4/TAMRA-MyoIIA peptide fluorescence polarization; inhibition, % at 10.7 µM; 360,000 compounds, 0.14% hits; AID 652163;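 active means mean inhibition of at least 70% across replicates, with every replicate also reaching that level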
Target sequence (P26447 whole entry, looked up): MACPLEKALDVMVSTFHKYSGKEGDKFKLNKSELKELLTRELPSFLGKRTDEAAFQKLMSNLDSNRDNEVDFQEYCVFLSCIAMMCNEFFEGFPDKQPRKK
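Material: S100A4 monomer (human). Medium: Calcium-containing HEPES buffer, pH 7.2. Probe or stimulus: labelled myosin peptide probe, 5 nM. Compound dosing: one concentration per compound. Timing: polarization read 5 min after assay mix addition, stable 5–60 min. Benchmarks: DMSO as neutral control, TFP as positive control.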
* hit, by the source's call; nt = not tested or not shown; ! = not active in a repeat.

SMILES | GSIS activator | ERp5 block | PDI inh | SIRT5 inh | S100A4 inh HTS
COc1ccc(CN(C)C[C@H]2Oc3ccc(NS(=O)(=O)c4ccc(Cl)cc4)cc3CC(=O)N([C@H](C)CO)C[C@H]2C)cc1 | -16.7 | 5.6 | nt | 7.0 | 15.2
CCN(CC(=O)Nc1ccc(OC)cc1)C(=O)c1ccc2c(c1)NC(=O)C(C)S2 (stereo not drawn) | -4.2 | 0.7 | -0.1 | -0.9 | -3.6
C[C@H]1CN([C@@H](C)CO)S(=O)(=O)c2ccc(C#Cc3ccc(F)cc3)cc2O[C@H]1CN(C)S(=O)(=O)c1ccc(F)cc1 | -2.1 | 2.1 | nt | 28.8* | -31.4
Cc1cccc(-c2ccc(C3[C@@H]4CN(C(=O)Nc5ccccc5)C[C@H]3N4)cc2)c1 (stereo partly drawn) | -19.9 | nt | nt | nt | nt
C[C@H](CO)N1C[C@H](C)[C@H](CN(C)C(=O)Nc2ccc(F)cc2)Oc2ccc(NS(=O)(=O)c3cn(C)cn3)cc2CC1=O | 0.3 | 4.7 | nt | -4.8 | -1.4
CC(=O)N1CC2(C1)[C@H](c1ccccc1)[C@H](CO)N2C(=O)c1ccncc1 | 3.3 | nt | nt | nt | nt
C[C@@H]1CCCCO[C@@H](CN(C)Cc2ccc(C(F)(F)F)cc2)[C@H](C)CN([C@@H](C)CO)C(=O)c2cc(NS(=O)(=O)c3ccc(Cl)cc3)ccc2O1 | -12.6 | 0.2 | nt | 17.8* | 3.9
Cc1ccc(S(=O)(=O)Nc2ccc3c(c2)CC(=O)N([C@@H](C)CO)C[C@@H](C)[C@@H](CN(C)Cc2ccc(Oc4ccccc4)cc2)O3)cc1 | -9.8 | 1.6 | nt | 18.1* | 2.2
C[C@@H]1CN([C@@H](C)CO)C(=O)Cc2cc(NC(=O)Nc3ccc(C(F)(F)F)cc3)ccc2O[C@H]1CN(C)CC1CC1 | -1.8 | 2.8 | nt | -7.4 | 2.0
CC(C)(CO)CNC(=O)CCc1nnc(Cc2ccc(-c3ccccc3)cc2)o1 | -4.8 | 1.0 | 1.0 | 25.6* | -2.5
O=C(O)c1ccc(S(=O)(=O)N(Cc2ccccc2)C2CCCCC2)cc1 | nt | 6.7 | 6.4 | 22.1* | -2.6
O=[N+]([O-])c1cccc(S(=O)(=O)Nc2nc3ccccc3nc2Nc2cccc(S(=O)(=O)N3CCCCC3)c2)c1 | -25.0 | -4.9 | -6.4 | 24.7* | -11.6
CCCNC(=O)N1[C@H](CO)[C@@H]2c3ccccc3N(C(=O)c3ccc(F)cc3)C[C@@H]21 | -8.0 | -2.1 | nt | 10.8 | 124.3*
O=C(Nc1ccccc1)N1CC(=O)N2[C@H](CO)[C@@H](c3ccc(-c4ccc(F)cc4)cc3)[C@@H]2C1 | -3.8 | nt | nt | nt | nt
CC(=O)N(C)C[C@@H]1Oc2cc(C#Cc3ccc(F)cc3)ccc2S(=O)(=O)N([C@H](C)CO)C[C@H]1C | -17.3 | -0.6 | nt | 0.2 | -21.2
Cc1cccc(Nc2ncnc3onc(-c4ccc(F)cc4)c23)c1C | 14.3 | -2.4 | -5.8 | 16.1* | -2.0
C/C(=N\NC(=O)CN1CCN(S(=O)(=O)c2ccc(C)cc2)CC1)c1ccc(O)cc1 | 2.0 | 0.9 | 4.1 | 15.0* | -4.3
COc1cc(-c2c(-c3ccc4c(c3)OCO4)noc2-c2ccsc2)ccc1F | -8.5 | 5.4 | -3.0 | 17.0* | -8.2
NC(=O)C1CCN(c2nc(-c3ccccc3)nc3ccccc23)CC1 | 57.8* | nt | -1.2 | nt | nt
COc1cccc(S(=O)(=O)N2CCCCN3[C@H](CO)[C@@H](c4ccc(C#CC(C)C)cc4)[C@@H]3C2)c1 | -10.1 | -1.2 | nt | -0.3 | 54.1
C[C@@H]1CN([C@H](C)CO)C(=O)c2cccc(NS(=O)(=O)c3cn(C)cn3)c2O[C@@H]1CN(C)S(C)(=O)=O | 14.9 | -6.5 | nt | -10.4 | 9.8
CN1CCN(C(=O)C[C@H]2CC[C@@H](NC(=O)Cc3ccccn3)[C@H](CO)O2)CC1 | -1.8 | 4.3 | nt | 2.1 | 0.9
CCOc1cc(C(=O)OC(C)C(=O)Nc2ccc(NC(C)=O)cc2)ccc1OCC(=O)N1CCCCC1 (stereo not drawn) | -3.3 | -8.5 | -1.5 | -11.5 | -3.8
COc1ccc(C(=O)CCS(=O)(=O)c2ccc(F)cc2)cc1OC | 60.4* | -0.8 | -3.3 | -3.3 | -3.1
C[C@@H]1CN([C@H](C)CO)C(=O)Cc2cc(NS(=O)(=O)c3cccs3)ccc2O[C@H]1CN(C)Cc1ccccc1 | 3.7 | 4.8 | nt | 4.9 | 0.4
Cc1ccc(S(=O)(=O)N(C)C[C@H]2Oc3c(NC(=O)C4CCOCC4)cccc3C(=O)N([C@H](C)CO)C[C@@H]2C)cc1 | 2.8 | 4.6 | nt | 5.4 | 1.8

Bioassay records: PubChem BioAssay, Broad Institute
